Test results from ChEMBL document CHEMBL1156870, “De novo design of a picomolar nonbasic 5-HT(1B) receptor antagonist” (J Med Chem, 2010).
Active and inactive are the calls of the source. No cut-off for these calls is given here.

What was measured:
[1] = biological target: T1, 5-hydroxytryptamine receptor 1B (Homo sapiens, UniProt P28222); assay: Binding affinity to 5HT1B receptor expressed in CHO cells; assay type: cell-based
Method in brief: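 Frozen membranes from stably transfected CHO cells expressing 5-HT1B, 10 μg/well. Buffer: 50 mM Tris-HCl, 4 mM MgCl2, 4 mM CaCl2, 1 mM EDTA, pH 7.4. [3H]GR125743 at 0.5 nM final; nonspecific binding defined with 1 μM AZD1134. 11-point dilutions, 10 μM to 170 pM final. 1 h at room temperature, then WGA yttrium silicate SPA beads for 30 min. IC50 and Ki derived with Kenakin correction for ligand depletion.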

[2] = biological target: T1, 5-hydroxytryptamine receptor 1B; assay: Antagonist activity at 5HT1B receptor expressed in CHO cells by [35S]GTPgammaS assay; assay type: functional, cell-based; design: concentration or dose not given beside the values
[3] = biological target: 5-hydroxytryptamine receptor 2B (Homo sapiens) (UniProt P41595); assay: Inhibition of human 5HT2B receptor at 10 uM
Sequence of 5-hydroxytryptamine receptor 2B (Homo sapiens) (P41595 whole entry): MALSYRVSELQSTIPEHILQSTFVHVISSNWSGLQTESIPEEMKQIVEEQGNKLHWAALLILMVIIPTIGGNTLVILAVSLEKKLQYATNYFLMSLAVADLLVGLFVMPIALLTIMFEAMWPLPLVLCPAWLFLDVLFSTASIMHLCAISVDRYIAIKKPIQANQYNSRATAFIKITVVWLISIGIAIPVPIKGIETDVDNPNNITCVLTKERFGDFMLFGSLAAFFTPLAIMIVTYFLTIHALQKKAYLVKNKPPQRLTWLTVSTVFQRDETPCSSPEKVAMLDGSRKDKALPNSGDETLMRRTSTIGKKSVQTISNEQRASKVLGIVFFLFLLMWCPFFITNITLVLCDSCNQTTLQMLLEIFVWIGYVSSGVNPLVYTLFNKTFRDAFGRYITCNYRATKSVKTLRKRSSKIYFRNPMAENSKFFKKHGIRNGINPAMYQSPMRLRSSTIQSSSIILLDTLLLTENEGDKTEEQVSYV
Method in brief: (§1)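 Radioligand binding assays from an outside panel of 100 targets, single concentration 10 μM, reported as % effect. Receptor species: human for 5-HT1A, 5-HT2A and 5-HT2B; guinea pig for 5-HT4.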

[4] = biological target: 5-hydroxytryptamine receptor 4 (Cavia porcellus) (UniProt O70528); assay: Inhibition of guinea pig 5HT4 receptor at 10 uM; method in brief: as §1
Sequence of 5-hydroxytryptamine receptor 4 (Cavia porcellus) (O70528 whole entry): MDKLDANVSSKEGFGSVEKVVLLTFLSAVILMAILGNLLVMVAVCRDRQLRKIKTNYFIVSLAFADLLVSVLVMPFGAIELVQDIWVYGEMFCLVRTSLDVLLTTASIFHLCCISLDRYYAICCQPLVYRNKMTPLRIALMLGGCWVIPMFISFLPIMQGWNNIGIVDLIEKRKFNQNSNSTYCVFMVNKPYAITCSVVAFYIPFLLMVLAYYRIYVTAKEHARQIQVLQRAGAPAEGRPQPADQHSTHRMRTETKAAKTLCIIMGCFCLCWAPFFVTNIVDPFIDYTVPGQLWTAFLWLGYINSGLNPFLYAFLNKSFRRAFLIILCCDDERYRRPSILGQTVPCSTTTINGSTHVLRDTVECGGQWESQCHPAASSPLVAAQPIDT

Cavia porcellus = assay: Reversal of NXY041-induced hypothermia in sc dosed guinea pig; assay type: functional, organism-based
[5] = biological target: T2, 5-hydroxytryptamine receptor 1A (Homo sapiens) (UniProt P08908); assay: Inhibition of human 5HT1A receptor at 10 uM; method in brief: as §1
T2 sequence (whole entry): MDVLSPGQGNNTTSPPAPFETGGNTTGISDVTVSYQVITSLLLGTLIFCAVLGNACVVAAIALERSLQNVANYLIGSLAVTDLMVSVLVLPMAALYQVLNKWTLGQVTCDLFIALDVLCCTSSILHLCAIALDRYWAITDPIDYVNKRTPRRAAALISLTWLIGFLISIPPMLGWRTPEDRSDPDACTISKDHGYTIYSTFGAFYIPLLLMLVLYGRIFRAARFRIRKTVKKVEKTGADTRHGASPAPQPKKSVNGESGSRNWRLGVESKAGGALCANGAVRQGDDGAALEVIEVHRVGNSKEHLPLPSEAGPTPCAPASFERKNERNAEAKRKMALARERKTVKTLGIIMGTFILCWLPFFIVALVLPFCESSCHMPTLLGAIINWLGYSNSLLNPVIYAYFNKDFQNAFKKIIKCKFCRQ

[6] = biological target: 5-hydroxytryptamine receptor 2A (Homo sapiens) (UniProt P28223); assay: Inhibition of human 5HT2A receptor at 10 uM; method in brief: as §1
Sequence of 5-hydroxytryptamine receptor 2A (Homo sapiens) (P28223 whole entry): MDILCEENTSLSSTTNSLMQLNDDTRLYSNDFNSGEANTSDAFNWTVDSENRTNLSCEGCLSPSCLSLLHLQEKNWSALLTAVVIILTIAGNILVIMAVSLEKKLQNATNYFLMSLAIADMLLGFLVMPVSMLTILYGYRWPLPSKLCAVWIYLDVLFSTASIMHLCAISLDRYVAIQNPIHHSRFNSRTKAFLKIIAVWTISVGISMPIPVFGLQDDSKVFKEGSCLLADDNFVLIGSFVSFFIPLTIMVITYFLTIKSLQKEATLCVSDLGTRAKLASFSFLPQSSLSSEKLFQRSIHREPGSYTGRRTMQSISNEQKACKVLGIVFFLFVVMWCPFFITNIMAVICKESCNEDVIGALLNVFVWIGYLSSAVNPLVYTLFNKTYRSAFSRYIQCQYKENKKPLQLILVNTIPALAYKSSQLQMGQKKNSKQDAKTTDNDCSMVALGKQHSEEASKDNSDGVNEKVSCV

[7] = system: in vitro phospholipidosis assay (no protein target); assay: in vitro; conditions: human

T1 sequence (P28222 whole entry): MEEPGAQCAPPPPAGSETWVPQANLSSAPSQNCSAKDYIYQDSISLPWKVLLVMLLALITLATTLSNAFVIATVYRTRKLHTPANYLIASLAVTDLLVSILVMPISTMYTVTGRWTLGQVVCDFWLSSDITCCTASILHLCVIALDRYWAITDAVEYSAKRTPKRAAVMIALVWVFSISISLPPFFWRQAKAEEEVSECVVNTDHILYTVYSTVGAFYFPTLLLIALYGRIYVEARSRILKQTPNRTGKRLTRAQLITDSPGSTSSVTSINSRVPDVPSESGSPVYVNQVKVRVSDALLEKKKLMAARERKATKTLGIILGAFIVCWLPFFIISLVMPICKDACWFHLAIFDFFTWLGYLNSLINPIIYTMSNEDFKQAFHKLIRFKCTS

Row | SMILES | Ki [1] [nM] | Activity [2] [%] | other results
1 | COc1cc2c(c(N3CCN(C)CC3)c1)O[C@@H](C(=O)Nc1ccc(N3CCOCC3)cc1)CC2 | 12 | 120 | –
2 | CCC(=O)N1CCN(c2ccc(NC(=O)c3cc(=O)c4cc(F)cc(N5CCN(C)CC5)c4o3)cc2)CC1 | 1.7 | 150 | –
3 | Cc1n[nH]c(C)c1-c1ccc(C)c2c(=O)cc(C(=O)Nc3ccc(N4CCOCC4)cc3)[nH]c12 | – | 33 | –
4 | Cc1n[nH]c(C)c1-c1ccc(C)c2c(O)cc(C(=O)Nc3ccc(N4CCOCC4)cc3)nc12 | 9.3 | – | inhibition at 300 µM [7]: 12%

More lines, main results first:

Row | Ki [1] [nM] | Activity [2] [%] | SMILES | other results
5 | 0.96 | 62 | COC1(c2ccc(NC(=O)C3CCc4cc(F)cc(-c5c(C)nn(C)c5C)c4O3)cn2)CCOCC1 (stereo unspecified) | –
6 | 0.43 | 90 | COC1(c2ccc(NC(=O)c3cc(=O)c4cc(F)cc(-c5c(C)nn(C)c5C)c4o3)cn2)CCOCC1 | inhibition [3]: 4%; inhibition [4]: 30%; Activity (Cavia porcellus): Active; inhibition [5]: -8%; inhibition [6]: -5%
